Sampled rows, rich in hits. Any-hit rate of the full collection: about 3.5%.
RGS4 inh = human RGS4 inhibition; B-score at 10 µM; 310,000 tested, 0.45% active; P49798; HEK293 M3R/RGS4 inducible, Fluo-4 calcium flux; stronger effect = higher value; triggered by carbachol at its EC20; AID 463165;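 active means B-score, a plate-corrected calcium signal, over three deviations above library mean, with baseline fluorescence within five deviations of library mean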;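 further: RGS4 expression induced by doxycycline in cells with stable M3 receptor; B-score is computed from the integrated fluorescence ratio over baseline after carbachol; higher B-score means a larger calcium signal and so more RGS4 inhibition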
Target sequence (P49798 whole entry, looked up): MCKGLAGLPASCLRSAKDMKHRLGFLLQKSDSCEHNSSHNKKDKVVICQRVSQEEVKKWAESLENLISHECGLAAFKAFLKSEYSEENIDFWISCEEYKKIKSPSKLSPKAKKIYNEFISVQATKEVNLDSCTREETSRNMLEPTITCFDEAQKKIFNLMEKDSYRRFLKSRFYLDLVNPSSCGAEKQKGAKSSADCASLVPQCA
MrgX1 agonist = agonists of human MrgX1 receptor. 310,000 tested, 0.44% active. B-score at 10 µM. AID 588627. MrgX1-HEK293 cells, Fluo-4 calcium fluorescence, agonist mode; stronger effect = higher value;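 active means calcium response B-score plate-corrected fluorescence ratio at least 3 library SD, with starting fluorescence B-score inside 5 SD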
Target sequence (Q96LB2 whole entry, looked up): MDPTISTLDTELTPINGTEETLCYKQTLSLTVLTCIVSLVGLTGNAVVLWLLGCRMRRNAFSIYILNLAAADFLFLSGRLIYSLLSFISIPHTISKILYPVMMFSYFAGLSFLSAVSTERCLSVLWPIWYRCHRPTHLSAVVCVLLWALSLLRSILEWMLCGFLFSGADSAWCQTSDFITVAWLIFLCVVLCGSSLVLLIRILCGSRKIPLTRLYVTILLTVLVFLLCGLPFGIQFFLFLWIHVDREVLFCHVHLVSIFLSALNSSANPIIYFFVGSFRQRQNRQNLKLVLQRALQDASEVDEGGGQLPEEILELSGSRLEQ
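Assay system: MrgX1-expressing HEK293 cells / Amount: fifteen thousand cells per well / Doses: test compound in the initial addition of three / Timing: cells plated overnight, dye loaded 0.5 h 37 °C, 0.5 h room temperature / Technique: kinetic calcium dye fluorescence, Fluo-4 NW / Control set: positive and negative controls per plate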
MrgX1 antagonist = antagonists of human MrgX1 receptor; 310,000 tested, 1.3% active; MRGX1-HEK293 calcium flux, Fluo-4, BAM8-22 antagonism; stronger effect = lower value; B-score at 10 µM; Q96LB2;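 active means calcium-response B-score plate-corrected more than 3 library SD below zero, starting fluorescence within 5 deviations, no agonist response on first addition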;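 further: peak minus trough fluorescence over baseline after final BAM8-22 challenge near maximal dose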
MrgX1 PAM = allosterically activates human MrgX1 receptor signaling; Q96LB2; MrgX1-HEK293, Fluo-4 calcium flux, FDSS; stronger effect = higher value; B-score at 10 µM; 310,000 tested, 0.63% active;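 active means plate-corrected calcium response at least 3 library SD above typical, normal starting fluorescence, not activating the receptor alone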;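 further: compound read alongside a low EC10 to EC30 dose of BAM8-22 agonist; peak minus trough fluorescence over baseline measured at the second addition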
RGS4 pot = potentiators or activators of RGS4; HEK293 M3R/inducible RGS4, carbachol calcium flux Fluo4; stronger effect = lower value; B-score at 10 µM; 310,000 tested, 0.92% active;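 active means B-score of the integrated calcium signal more than 4 SD below the library mean, with starting fluorescence not abnormally high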;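 further: negative B-score means reduced calcium response which marks RGS4 activation or potentiation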
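Assay system: HEK293 FlpIn-TREx cells, stable M3R, doxycycline-inducible RGS4 / Probe or stimulus: carbachol, ECmax concentration / Times: overnight RGS4 induction, 30 min dye load 37 °C, 20 min compound RT / Signal: kinetic calcium fluorescence imaging with Fluo4-AM dye, 2 µM / Measure: Agonist-evoked peak-minus-minimum fluorescence over baseline, integrated ratio, B score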
RGS4 block valid = validation of RGS4 inhibitors; HEK293 M3R/RGS4, carbachol calcium Fluo-4 fluorescence; carbachol added at its EC20; 0 = buffer wells, 100 = carbachol control; 1,700 tested, 65% active; calcium response, % at 10 µM; shares compounds with RGS4 inh;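 active means duplicate-averaged calcium response above the buffer-only control mean plus 5 SD of those controls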;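 further: integrated fluorescence ratio F max minus min over baseline F0; higher response in RGS4-induced cells means RGS4 inhibition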
M3R Ca ctr = checks RGS4 inhibitor effects in non-induced HEK293 M3R cells | shares compounds with RGS4 inh | carbachol calcium Fluo-4; submaximal (EC20) carbachol stimulus; buffer wells 0%, carbachol control wells 100% | activity (percent), % at 10 µM | 1,900 tested, 20% active; call rule not given here;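 further: RGS4 induction absent so cells express M3R without RGS4; higher means more calcium signal and flags a non-specific hit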
RGS4 inh ctr2 = signal in non-induced cells without carbachol, RGS4 inhibitor counter-screen | shares compounds with RGS4 inh | 1,900 tested, 22% active | AID 493001 | HEK293 M3R/RGS4 non-induced, Fluo-4 calcium, no carbachol; normalised: buffer wells 0%, carbachol wells 100% | calcium response (agonist-mode artifact), % at 10 µM;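 active means duplicate-averaged calcium rise in uninduced cells above buffer wells' mean plus 5 SD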
Numbers stand for hits; i = inactive; nt = no result shown.

SMILES	RGS4 inh	MrgX1 agonist	MrgX1 antagonist	MrgX1 PAM	RGS4 pot	RGS4 block valid	M3R Ca ctr	RGS4 inh ctr2
CC1(C)CCCN(Cc2c(O)ccc3c(=O)c(-c4nc5ccccc5s4)c(N)oc23)C1	i	i	i	i	i	nt	nt	nt
N#CC1=C(N)N=C(SCc2cccc3ccccc23)C(C(N)=O)C12CCCCC2 (stereo not given)	5.9	i	i	i	i	16%	i	i
CCCC(c1nnnn1Cc1ccc(OC)cc1)N1CCN(C(=O)c2ccco2)CC1 (stereo not given)	i	i	i	i	i	nt	nt	nt
Cc1ccn2c(NC(C)(C)C)c(-c3cccs3)nc2c1	i	i	i	i	i	nt	nt	nt
O=C(NCCN1CCOCC1)c1ccc(/C=C2\Sc3ccccc3N(Cc3ccccc3F)C2=O)cc1	i	i	i	i	i	nt	nt	nt
O=[N+]([O-])c1ccccc1N/N=C/c1c[nH]c2ccccc12	i	i	i	i	i	nt	nt	nt
Cc1ccc(C(=O)CNc2ccc(Cl)cc2)cc1	i	i	i	i	i	nt	nt	nt
COc1cc(/C=C(/C(=O)O)c2ccc(-c3ccccc3)cc2)cc(OC)c1OC	i	i	i	i	i	nt	nt	nt
O=C1C(=O)N(c2ccc(O)cc2)C(c2ccccc2[N+](=O)[O-])/C1=C(\O)c1ccccc1 (stereo not given)	i	i	i	i	i	nt	nt	nt
COc1ccc(NC(=O)CSc2nnc(-c3cccs3)n2-c2ccccc2)cc1	i	i	i	i	i	nt	nt	nt
Cc1ccc2nc(NNC(=O)c3ccc(S(=O)(=O)N4CCc5ccccc5C4)cc3)sc2c1	i	i	i	i	i	nt	i	i
CC(=O)Nc1ccc(/C=C/C(=O)c2ccc3c(c2)OCCO3)cc1	i	i	i	i	i	nt	nt	nt
COc1ccc(CCN2C(=S)N(c3ccccc3)C(=O)C2CC(=O)O)cc1OC (stereo not given)	i	i	i	i	i	nt	nt	nt
N#C/C(=C\c1ccc(Cl)c([N+](=O)[O-])c1)c1ccccn1	9	i	i	i	i	16%	i	i
CCN(CC)CCCN=Cc1c(-c2ccccc2)[nH]n(-c2nc3ccccc3s2)c1=O	i	i	i	i	i	nt	nt	nt
COc1cc(/C=C2\C(=O)ON=C2c2ccccc2)cc(Cl)c1O	13	90	i	i	-7.9	40%	i	253%
CCC(=O)Nc1ccc(S(=O)(=O)N2CCOCC2)cc1	i	i	i	i	i	nt	nt	nt
O=C(Cc1ccc(Cl)cc1)Nc1ccc(C(=O)N2CCOCC2)cc1	i	i	i	i	i	nt	nt	nt
CCN(CC)c1ccc(/C=C(/C#N)C(=O)NC(C)C)o1	i	i	i	i	i	nt	nt	nt
CCCn1c(C(CO)Nc2nc(-c3cccc(Br)c3)cs2)nc2ccccc21 (stereo not given)	10.5	i	i	i	i	32.5%	i	i
CCc1ccccc1OCC(=O)Nc1ccc(S(N)(=O)=O)cc1	i	i	i	i	i	nt	nt	nt
CCCCc1ccc(-c2nc(NC(=O)C3C4CCC(O4)C3C(=O)O)sc2C)cc1 (stereo not given)	i	i	i	i	i	nt	nt	nt
CCOC(=O)c1c(C)[nH]c(C(=O)CN2C(=O)NC(C)(c3ccc(C)cc3)C2=O)c1C (stereo not given)	i	i	i	i	i	i	i	7.5%
CCOC(=O)[C@H]1[C@H]2COc3cc(OC)ccc3[C@@H]2N2C(=O)N(c3cccc(Cl)c3)C(=O)[C@@]12C	i	i	i	i	i	i	i	i
O=C1C=CC(O)(c2cc(=O)c3c(O)cc(O)cc3o2)C=C1	26	i	i	i	i	78%	30%	i
SMILES	RGS4 inh	MrgX1 agonist	MrgX1 antagonist	MrgX1 PAM	RGS4 pot	RGS4 block valid	M3R Ca ctr	RGS4 inh ctr2
O=C(O)c1ccc(/C=C/C(=O)c2ccc3c(c2)OCCCO3)cc1	14.1	i	i	i	i	47.0%	i	i
O=C(CCN1C(=O)S/C(=C\c2ccccc2)C1=O)N1CCOCC1	i	i	i	i	i	nt	nt	nt
COC(=O)Cc1[nH]nc2c1C1(C(=O)N(Cc3ccc(Cl)cc3)c3ccccc31)C(C#N)=C(N)O2 (stereo not given)	5.11	i	i	i	i	6.5%	i	i
COC(=O)C(CC(C)C)NC(=O)C(Cc1ccccc1)NC(=O)C1CCCN1C(=O)OC(C)(C)C (stereo not given)	i	i	i	i	i	nt	nt	nt
CC(=O)N1CCc2cc(Br)cc(S(=O)(=O)CCC(=O)N3CCN(c4ccccn4)CC3)c21	i	i	i	i	i	nt	nt	nt
COc1ccc(OCC(=O)Nc2ccccc2N2CCN(C)CC2)cc1	i	i	i	i	i	nt	nt	nt
O=C(NN=C1CCCC1)c1[nH]c2ccc(Br)cc2c1-c1ccccc1	13	i	i	i	i	16%	i	i
CC(=O)NCc1ccc(S(=O)(=O)NC(C)CCc2ccccc2)cc1 (stereo not given)	i	i	i	i	i	nt	nt	nt
CCOC(=O)Cc1csc(NC(=O)c2csc(C)c2)n1	i	i	i	i	i	nt	nt	nt
O=C(c1ccc([N+](=O)[O-])cc1)N(Cc1ccc(Cl)cc1Cl)N1C(=O)CCCC1=O	i	i	i	i	i	nt	nt	nt
Cc1ccc(NC(=O)CN(C)C(=S)NC2CC2)cc1	i	i	i	i	i	nt	nt	nt
COc1ccccc1N1CCN(Cc2cn[nH]c2-c2ccc(F)cc2)CC1	i	i	i	i	i	i	50%	i
CC1(C)CC(=O)C(C(C2=C(O)CC(C)(C)CC2=O)c2ccc([N+](=O)[O-])cc2)C(=O)C1 (stereo not given)	i	i	i	i	i	nt	nt	nt
Cc1ccc(-n2nc3c(=O)n(CC(=O)NCc4cccs4)nc(C)c3c2C)cc1	4.9	i	i	i	i	i	i	i
O=C(C1CCC1)N1CCN(c2ccnc3cc(Cl)ccc23)CC1	i	i	i	i	i	nt	nt	nt
O=C(Nc1cccc2cccnc12)c1ccc(Br)cc1Br	i	i	i	i	i	nt	nt	nt
COc1ccc(C(=O)/C(=C/O)N=Nc2ccc(F)cc2)cc1	6.76	i	i	i	i	56.0%	128.0%	i

Screening data deposited in PubChem BioAssay by Johns Hopkins Ion Channel Center.
